# Screening results from PubChem BioAssay.
# An excerpt weighted towards active compounds, which were near 3.5% of everything screened.
# MrgX1 ag = human MrgX1 receptor agonism, primary screen. AID 588627. MrgX1-HEK293 cells, Fluo-4 calcium fluorescence, agonist mode; stronger effect = higher value. B-score at 10 µM. 310,000 compounds, 0.44% hits;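 active = calcium response B-score plate-corrected fluorescence ratio at least 3 library SD, with starting fluorescence B-score inside 5 SD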
# Target sequence (Q96LB2 whole entry, looked up): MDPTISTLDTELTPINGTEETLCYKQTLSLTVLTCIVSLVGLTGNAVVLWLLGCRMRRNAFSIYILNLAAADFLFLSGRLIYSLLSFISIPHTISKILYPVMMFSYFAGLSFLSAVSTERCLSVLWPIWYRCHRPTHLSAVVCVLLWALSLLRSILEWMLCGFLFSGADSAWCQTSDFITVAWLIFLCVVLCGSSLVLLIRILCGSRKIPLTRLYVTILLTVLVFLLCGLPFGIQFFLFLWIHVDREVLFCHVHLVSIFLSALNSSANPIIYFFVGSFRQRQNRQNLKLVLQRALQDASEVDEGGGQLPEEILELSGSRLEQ
#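 times = overnight plating, then 30 min 37 °C plus 30 min room-temperature dye loading | assay system = stable human MrgX1 HEK293 cell line | input = fifteen thousand cells per well | signal = kinetic calcium dye fluorescence, Fluo-4 NW | dosing = compound delivered in addition one of three | read-out = B-scored fluorescence response ratio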
# MrgX1 antagonist = blocks BAM8-22 activation of human MrgX1 receptor | B-score at 10 µM | 310,000 compounds, 1.3% hits | MRGX1-HEK293 calcium flux, Fluo-4, BAM8-22 antagonism; stronger effect = lower value | Q96LB2 | AID 588676;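 active = calcium-response B-score plate-corrected more than 3 library SD below zero, starting fluorescence within 5 deviations, no agonist response on first addition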;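 note: peak minus trough fluorescence over baseline after final BAM8-22 challenge near maximal dose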
# MrgX1 allo act = allosterically activates human MrgX1 receptor signaling | MrgX1-HEK293, Fluo-4 calcium flux, FDSS; stronger effect = higher value | Q96LB2 | 310,000 compounds, 0.63% hits | B-score at 10 µM;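 active = plate-corrected calcium response at least 3 library SD above typical, normal starting fluorescence, not activating the receptor alone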;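 note: compound read alongside a low EC10 to EC30 dose of BAM8-22 agonist; peak minus trough fluorescence over baseline measured at the second addition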
# RGS4 pot = RGS4 potentiation or activation; HEK293 M3R/inducible RGS4, carbachol calcium flux Fluo4; stronger effect = lower value; B-score at 10 µM; 310,000 compounds, 0.92% hits;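 active = B-score of the integrated calcium signal more than 4 SD below the library mean, with starting fluorescence not abnormally high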;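 note: negative B-score means reduced calcium response which marks RGS4 activation or potentiation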
#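 test system = M3R-expressing HEK293 line, RGS4 induced by doxycycline | probe or stimulus = carbachol at ECmax as muscarinic agonist stimulus | timing = dye loading 30 min 37 °C, buffer rest 30 min RT | signal = calcium dye Fluo4 fluorescence | evaluation = B score from integrated fluorescence ratio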
# RGS4 block = inhibitors of human RGS4 | HEK293 M3R/RGS4 inducible, Fluo-4 calcium flux; stronger effect = higher value; triggered by carbachol at its EC20 | B-score at 10 µM | 310,000 compounds, 0.45% hits;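 active = B-score, a plate-corrected calcium signal, over three deviations above library mean, with baseline fluorescence within five deviations of library mean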;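 note: RGS4 expression induced by doxycycline in cells with stable M3 receptor; B-score is computed from the integrated fluorescence ratio over baseline after carbachol; higher B-score means a larger calcium signal and so more RGS4 inhibition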
# Target sequence (P49798 whole entry, looked up): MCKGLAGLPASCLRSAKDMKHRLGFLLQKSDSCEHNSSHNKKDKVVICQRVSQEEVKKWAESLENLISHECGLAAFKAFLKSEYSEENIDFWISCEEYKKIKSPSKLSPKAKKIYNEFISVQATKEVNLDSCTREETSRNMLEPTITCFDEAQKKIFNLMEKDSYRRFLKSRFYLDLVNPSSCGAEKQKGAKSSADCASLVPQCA
# Active calls of the source: *; i = inactive; . = no result given.
SMILES,MrgX1 ag,MrgX1 antagonist,MrgX1 allo act,RGS4 pot,RGS4 block
COc1ccc(OCC(=O)Nc2ccc3c(c2)nc(CCNC(C)=O)n3C)cc1,i,i,i,i,i
Cc1cc(NS(=O)(=O)c2ccc(NC(=O)c3cc(-c4ccccc4Cl)nc4ccccc34)cc2)no1,34*,i,i,i,i
COCCn1c(C)cc(C(=O)COC(=O)CNC(=O)c2ccccc2)c1C,i,-5*,i,i,i
CC1=C/C(=N\OS(=O)(=O)c2ccccc2)C(C(C)C)=CC1=O,i,-4.6*,i,.,.
C=CCN1C(=O)[C@@H]2Cc3c([nH]c4ccccc34)C(c3ccc(O)cc3)N2C1=S (some centres not stated),i,-5.3*,i,i,i
COc1cc(/C=C2\SC(=S)NC2=O)ccc1OS(=O)(=O)c1ccccc1,i,-6.1*,i,i,i
O=C(NCc1csc2ccccc12)Nc1cc(Cl)cc(Cl)c1,i,-4.6*,i,i,i
CC(=O)N1c2ccc(S(=O)(=O)NCCC(=O)Nc3cccc(Cl)c3)cc2CC1C (configuration not stated),i,i,i,i,i
COc1cccc(/C=N/Nc2nc3ccccc3n3cnnc23)c1O,i,i,i,-7.1*,i
CC(/C=N/n1c(-c2ccncc2)n[nH]c1=S)=C\c1ccco1,i,i,i,i,i
Cc1ccc(/C=C/C(=O)c2ccccc2)cc1,i,i,i,i,i
CC(C)(C)NC(=O)C1CCN(C(=O)c2ccco2)CC1,i,i,i,i,i
COc1ccc(CCn2c(=N)c(S(=O)(=O)c3ccccc3)cc3c(=O)n4ccccc4nc32)cc1,i,i,i,i,i
CCc1nnc(NC(=O)CSc2nc3cccnc3n2C2CCCCC2)s1,i,i,i,i,i
CCCNc1c(NS(=O)(=O)c2ccc(OC)c(OC)c2)c(=O)oc2ccccc12,i,i,i,i,i
Cc1ccccc1NC(=O)Nc1nnc(Cc2ccc([N+](=O)[O-])cc2)s1,i,i,i,i,i
CCN(c1ccccc1)S(=O)(=O)c1ccc(C(=O)N(CCN(C)C)c2nc3c(F)cc(F)cc3s2)cc1,i,i,i,i,14*
COc1cccc(Nc2nc(NCCO)nc(N3CCCC3)n2)c1,i,i,i,i,i
COc1cccc(NC(=O)NC2CCCc3ccccc32)c1 (configuration not stated),i,i,i,i,i
C=CCN(CC(O)c1cccc([N+](=O)[O-])c1)C(C)CCc1ccccc1 (configuration not stated),i,i,16*,i,i
Cc1cccc(NC(=O)CSc2nc(N)cc(N)n2)c1,i,i,i,i,i
Cc1ccc(C)c(NC(=O)CN(C)C(=O)c2cccc(N3C(=O)CCC3=O)c2)c1,i,i,i,i,i
C/C(=N/NC(=O)c1ccc(C(C)(C)C)cc1)c1ccccn1,i,i,i,i,8.5*
COC1=C/C(=C/c2c(N)n3nc(CC(=O)N4CCCC4)sc3nc2=O)C=CC1=O,i,-5.9*,i,i,i
CCn1c(COc2ccc(C(C)C)cc2)nnc1SCC(=O)Nc1nccs1,i,-7.6*,i,i,i
SMILES,MrgX1 ag,MrgX1 antagonist,MrgX1 allo act,RGS4 pot,RGS4 block
Cc1cc(C)c(C)c(OCC(=O)O/N=C(\N)c2ccncc2)c1,i,i,9.8*,i,i
C[N+](C)(C)CCCNC(=O)c1ccc(/C=N/O)nc1,i,-5.1*,i,i,i
COc1nc(N(c2ccccc2)c2ccccc2)nc(-n2ccnc2)n1,i,i,12*,i,i
Cn1c(CS/C(N)=N/N=C/c2ccccc2)c(Br)c(=O)n1-c1ccccc1,46*,i,i,i,i
O=C(CNC(=O)c1ccc([N+](=O)[O-])cc1)c1ccccc1,i,i,i,i,i
Cn1nc(C(=O)NCc2ccccc2)c2ccccc2c1=O,i,i,i,i,i
O=C(OCC(=O)N1CCN(C(=O)c2ccco2)CC1)c1cc(-c2ccc(Cl)c(Cl)c2Cl)nc2ccccc12,i,i,i,i,i
O=C(NCCCC1CCCC1)C1CCC(=O)N(Cc2cccc(C(F)(F)F)c2)C1 (configuration not stated),i,i,i,i,i
Cc1cccc(C)c1NCC(=O)N1CCN(Cc2ccccc2)CC1,i,i,i,i,i
Cc1ccc(NC(=O)c2[nH]cnc2C(=O)NN)cc1,i,i,i,i,i
CC(=O)c1c(N2CCN(c3ccccn3)CC2)nc(=S)n(-c2ccccc2)c1C,i,i,i,i,i
COc1ccc2[nH]c3c(NCCCOC(C)C)ncnc3c2c1,i,i,i,-7.4*,i
Cc1cc2c(cc1S(=O)(=O)N(C)Cc1ccccc1)OCC(=O)N2,i,i,i,i,i
CCCCCCn1nc(C(=O)OCC(=O)c2c(N)n(C)c(=O)n(C)c2=O)c2ccccc2c1=O,i,i,i,-8.7*,i
CSC1=NC(C(Cl)(Cl)Cl)N=C(c2ccc(C)cc2)N1 (configuration not stated),i,i,i,i,i
C/C(=N/N=C(/N)SCc1ccccc1)C(C)(C)C,i,i,9.9*,i,i
C/C(=N\NC(=S)NCCc1ccccc1)c1ccc(O)cc1O,i,i,i,i,i
O=C(O)[C@@H]1Cc2ccccc2N1,i,i,i,i,i
O=C1C(Cl)=C(NC2CCCCC2)C(=O)N1c1ccc(Cl)cc1,i,i,15*,i,i
O=[N+]([O-])c1cccc(S(=O)(=O)N/N=C\c2ccc3c(c2)OCO3)c1,i,i,13*,i,i
CN(C)C(/C=C/Nc1ccc(C#N)cc1)=C(C#N)C#N,i,-5.2*,i,i,i
CC(C)Oc1ccc(S(=O)(=O)N2CCOCC2)cc1NC(=O)C(C)Oc1ccc(F)cc1 (configuration not stated),i,i,i,i,i
Cc1cc(C)nc(OC(=O)c2ccc(Cl)cc2Cl)n1,i,i,i,-7.3*,i
